According to ChEMBL document CHEMBL3102806, “1,2,4-Triazole/oxime hybrids as new strategy for nitric oxide donors: Synthesis, anti-inflammatory, ulceroginicity and antiproliferative activities” (Eur J Med Chem, 2014):

Assays:
[1] = Growth inhibition of human EKVX cells assessed as cell growth at 10^-5 M after 48 hrs by sulforhodamine B assay relative to control; type: functional; conditions: read-out: Activity
How it was run: (§1)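 NCI ~60 human tumour cell line screen. Single concentration of 10^-5 M added to cultures for 48 h. End point by sulforhodamine B protein staining read spectrophotometrically. Percent growth relative to untreated control cells.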

SNB-75 = experiment: Growth inhibition of human SNB75 cells assessed as cell growth at 10^-5 M after 48 hrs by sulforhodamine B assay relative to control; type: functional; conditions: SNB-75, 48 h, read-out: Activity
How it was run: (§2)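 NCI primary screen across about 60 human tumour cell lines. Single dose of 10^-5 M, cultures incubated 48 h, end point by sulforhodamine B protein staining read spectrophotometrically. Results are given as percent growth of treated cells relative to untreated control cells.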

IGROV-1 = experiment: Growth inhibition of human IGROV1 cells assessed as cell growth at 10^-5 M after 48 hrs by sulforhodamine B assay relative to control; type: functional; conditions: IGROV-1, 48 h, read-out: Activity; how it was run: as §1
U-251 = experiment: Growth inhibition of human U251 cells assessed as cell growth at 10^-5 M after 48 hrs by sulforhodamine B assay relative to control; type: functional; conditions: U-251, 48 h, read-out: Activity; how it was run: as §2
Rattus norvegicus = experiment: Antiinflammatory activity in albino rat assessed as inhibition of carrageenan-induced paw edema at 0.28 mmol/kg, po administered 30 mins prior to carrageenan-challenge measured after 1 hr relative to control; type: functional
How it was run: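 Male albino rats in groups of four were fasted 24 h with water allowed. Dosing was oral at 0.28 mmol/kg, suspended in 0.5% w/v CMC; controls got CMC alone. After 30 min, 0.1 ml of 1% carrageenan in saline went subplantar into the right hind paw and saline into the left. Paw thickness was read by caliper before and at 1–5 h. % inhibition = [(VR−VL)control−(VR−VL)treated]/(VR−VL)control ×100. Mean ± SEM, n = 4, one-way ANOVA vs control.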

[2] = Growth inhibition of human NCI-ADR-RES cells assessed as cell growth at 10^-5 M after 48 hrs by sulforhodamine B assay relative to control; type: functional; conditions: read-out: Activity
How it was run: (§3)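 NCI primary screen, one-dose format across about 60 human tumour cell lines. Single addition at 10^-5 M with 48 h incubation; SRB protein-binding dye end point read spectrophotometrically. Reported as percent growth of treated cells versus untreated controls.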

[3] = Growth inhibition of human OVCAR5 cells assessed as cell growth at 10^-5 M after 48 hrs by sulforhodamine B assay relative to control; type: functional; conditions: OVCAR-5, 48 h, read-out: Activity; how it was run: as §3
[4] = Induction of nitric oxide release in phosphate buffer at 10^-4 M at pH 7.4 after 6 hrs by Griess colorimetric method in presence of N-acetylcysteine; type: physicochemical; conditions: pH 7.4, 6 h, 100 µM
How it was run: (§4)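 Final drug concentration 10^-4 M, added from DMF into 1:1 50 mM phosphate buffer (pH 7.4)/MeOH containing 5 × 10^-4 M N-acetylcysteine, at 37 °C. Nitrite read with Griess reagent after 10 min at room temperature, absorbance at 546 nm. Calibration with sodium nitrite standards (10–80 nmol/ml). Reported as mol NO per mol, n = 4 reaction mixtures.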

SW-620 = experiment: Growth inhibition of human SW620 cells assessed as cell growth at 10^-5 M after 48 hrs by sulforhodamine B assay relative to control; type: functional; conditions: SW-620, 48 h, read-out: Activity; how it was run: as §2
NCI-H522 = experiment: Growth inhibition of human NCI-H522 cells assessed as cell growth at 10^-5 M after 48 hrs by sulforhodamine B assay relative to control; type: functional; conditions: NCI-H522, 48 h, read-out: Activity; how it was run: as §3
SK-MEL-5 = experiment: Growth inhibition of human SK-MEL-5 cells assessed as cell growth at 10^-5 M after 48 hrs by sulforhodamine B assay relative to control; type: functional; conditions: SK-MEL-5, 48 h, read-out: Activity; how it was run: as §2
HT-29 = experiment: Growth inhibition of human HT-29 cells assessed as cell growth at 10^-5 M after 48 hrs by sulforhodamine B assay relative to control; type: functional; conditions: HT-29, 48 h, read-out: Activity; how it was run: as §1
CAKI-1 = experiment: Growth inhibition of human CAKI-1 cells assessed as cell growth at 10^-5 M after 48 hrs by sulforhodamine B assay relative to control; type: functional; conditions: CAKI-1, 48 h, read-out: Activity; how it was run: as §1
UACC-62 = experiment: Growth inhibition of human UACC62 cells assessed as cell growth at 10^-5 M after 48 hrs by sulforhodamine B assay relative to control; type: functional; conditions: UACC-62, 48 h, read-out: Activity; how it was run: as §2
SR = experiment: Growth inhibition of human SR cells assessed as cell growth at 10^-5 M after 48 hrs by sulforhodamine B assay relative to control; type: functional; conditions: read-out: Activity; how it was run: as §2
SNB-19 = experiment: Growth inhibition of human SNB19 cells assessed as cell growth at 10^-5 M after 48 hrs by sulforhodamine B assay relative to control; type: functional; conditions: SNB-19, 48 h, read-out: Activity; how it was run: as §2
[5] = Induction of nitric oxide release in phosphate buffer at 10^-4 M at pH 7.4 after 5 hrs by Griess colorimetric method in presence of N-acetylcysteine; type: physicochemical; conditions: pH 7.4, 5 h, 100 µM; how it was run: as §4
BT-549 = experiment: Growth inhibition of human BT549 cells assessed as cell growth at 10^-5 M after 48 hrs by sulforhodamine B assay relative to control; type: functional; conditions: BT-549, 48 h, read-out: Activity; how it was run: as §1
DU-145 = experiment: Growth inhibition of human DU145 cells assessed as cell growth at 10^-5 M after 48 hrs by sulforhodamine B assay relative to control; type: functional; conditions: DU-145, 48 h, read-out: Activity; how it was run: as §1
MCF7 = experiment: Growth inhibition of human MCF7 cells assessed as cell growth at 10^-5 M after 48 hrs by sulforhodamine B assay relative to control; type: functional; conditions: MCF7, 48 h, read-out: Activity; how it was run: as §3
MDA-MB-435 = experiment: Growth inhibition of human MDA-MB-435 cells assessed as cell growth at 10^-5 M after 48 hrs by sulforhodamine B assay relative to control; type: functional; conditions: MDA-MB-435, 48 h, read-out: Activity; how it was run: as §3
SF-295 = experiment: Growth inhibition of human SF295 cells assessed as cell growth at 10^-5 M after 48 hrs by sulforhodamine B assay relative to control; type: functional; conditions: SF-295, 48 h, read-out: Activity; how it was run: as §3
SK-OV-3 = experiment: Growth inhibition of human SKOV3 cells assessed as cell growth at 10^-5 M after 48 hrs by sulforhodamine B assay relative to control; type: functional; conditions: SK-OV-3, 48 h, read-out: Activity; how it was run: as §2
MOLT-4 = experiment: Growth inhibition of human MOLT4 cells assessed as cell growth at 10^-5 M after 48 hrs by sulforhodamine B assay relative to control; type: functional; conditions: MOLT-4, 48 h, read-out: Activity; how it was run: as §3
SN12C = experiment: Growth inhibition of human SN12C cells after 48 hrs by sulforhodamine B assay; type: functional
How it was run: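 NCI 60-cell-line panel, five-dose run at 10-fold dilutions from 10^-4 to 10^-8 M, 48 h continuous exposure. Viability by SRB protein stain. Percent growth is taken from time-zero, untreated-control and treated absorbances. GI50 is the concentration giving a 50% lower net protein increase than in control cells. TGI is taken at Ti = Tz, LC50 at a 50% loss of initial protein.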

| SMILES | growth at 10 µM [1] | growth at 10 µM (SNB-75) | growth at 10 µM (IGROV-1) | growth at 10 µM (U-251) | inhibition in vivo at 280 µmol/kg (Rattus norvegicus) | growth at 10 µM [2] | growth at 10 µM [3] | Activity [4] | growth at 10 µM (SW-620) | growth at 10 µM (NCI-H522) | growth at 10 µM (SK-MEL-5) | growth at 10 µM (HT-29) | growth at 10 µM (CAKI-1) | growth at 10 µM (UACC-62) | growth at 10 µM (SR) | growth at 10 µM (SNB-19) | Activity [5] | growth at 10 µM (BT-549) | growth at 10 µM (DU-145) | growth at 10 µM (MCF7) | other results |
| --- | --- | --- | --- | --- | --- | --- | --- | --- | --- | --- | --- | --- | --- | --- | --- | --- | --- | --- | --- | --- | --- |
| C/C(=N\O)c1ccc(NC(=O)CSc2nnc(-c3ccccc3)n2-c2ccccc2)cc1 | 91.9% | 59.2% | 81.4% | 63.6% | 50% | 39.3% | 84.7% | 0.16 mol/mol | 99.8% | 53.3% | 94.5% | 73.3% | 99.9% | 76.7% | 106% | 45.8% | 0.14 mol/mol | 75.3% | 67.9% | 62.5% | growth at 10 µM (MDA-MB-435): 118%; growth at 10 µM (SF-295): 52.6%; growth at 10 µM (SK-OV-3): 80.5%; growth at 10 µM (MOLT-4): 95.2% |
| COc1ccc(-c2nnc(SCC(=O)Nc3ccc(/C(C)=N/O)cc3)n2-c2ccccc2)cc1OC | 71.1% | -16.5% | 70.9% | 34.4% | 57% | 90.6% | 97% | 0.31 mol/mol | 115% | 35.3% | 94.6% | 91.2% | 87.4% | 82.8% | 95.4% | 75.8% | 0.35 mol/mol | 65.2% | 88.3% | 69.2% | GI50 (SN12C): 26.2 µM; TGI (SN12C): > 100 µM; CC50 (SN12C; read-out: LC50 (the source's name)): > 100 µM; growth at 10 µM (MDA-MB-435): 104%; growth at 10 µM (SF-295): 39.1%; growth at 10 µM (SK-OV-3): 4.74%; growth at 10 µM (MOLT-4): 91.7% |
